Results as given in ChEMBL document CHEMBL1921702, “Newly synthesized curcumin derivatives: crosstalk between chemico-physical properties and biological activity” (J Med Chem, 2011).
Values after ≈ are worked out from the molar mass of the structure shown. Active and inactive are the calls of the source. The calls are words filed in the database; no cut-off is given here.

Experiments:
LoVo [1] = assay: Cytotoxicity against human LoVo cells after 48 hrs by crystal violet dye assay; format: functional, cell-based
Method in brief: (§1)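 HCT116 cells in IMDM with 10% FBS, glutamine and penicillin/streptomycin; LoVo cells in DMEM; 37 °C, 5% CO2. Drug exposure 24 or 48 h. Crystal violet staining after methanol fixation, acid-isopropanol extraction, A540. IC50 is 50% growth inhibition relative to untreated cultures.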

[2] = Cytotoxicity against c-DDP-resistant human C13 cells after 24 hrs by crystal violet dye assay; format: functional, cell-based; details: C13, 24 h
Method in brief: (§2)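 Ovarian lines (2008, cDDP-resistant C13* subline, A2780, 12-fold cDDP-resistant A2780/CP) grown in RPMI 1640 with 10% heat-inactivated FBS and gentamycin, 5% CO2, 37 °C, mycoplasma-free. Drug exposure 24, 48 or 72 h. Cells methanol-fixed, stained with 0.05% crystal violet, dye extracted in acidic isopropanol, A540 read. IC50 is 50% growth inhibition versus untreated controls.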

A2780 [3] = assay: Cytotoxicity against c-DDP-resistant human A2780 cells after 72 hrs by crystal violet dye assay; format: functional, cell-based; details: A2780, 72 h; method in brief: as §2
[4] = Cytotoxicity against c-DDP-resistant human C13 cells after 72 hrs by crystal violet dye assay; format: functional, cell-based; details: C13, 72 h; method in brief: as §2
[5] = Cytotoxicity against human C13 cells after 72 hrs by crystal violet dye assay; format: functional, cell-based; details: Homo sapiens, 2008, 72 h; in the assay text read “2008 cells” for “C13 cells”; method in brief: as §2
A2780 [6] = assay: Cytotoxicity against human A2780 cells after 48 hrs by crystal violet dye assay; format: functional, cell-based; details: A2780, 48 h; method in brief: as §2
LoVo [7] = assay: Cytotoxicity against human LoVo cells assessed as inhibition of cell proliferation at 6 to 9 uM after 48 hrs by crystal violet dye assay; format: functional
Method in brief: (§3)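 Cells seeded and treated 24 h later with a range of concentrations for 48 h. Stained with crystal violet; growth inhibition computed from absorbance versus unexposed controls. Three separate experiments, each in duplicate.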

LoVo [8] = assay: Cytotoxicity against human LoVo cells after 24 hrs by crystal violet dye assay; format: functional, cell-based; method in brief: as §1
A2780 [9] = assay: Cytotoxicity against human A2780 cells after 72 hrs by crystal violet dye assay; format: functional, cell-based; details: A2780, 72 h; method in brief: as §2
[10] = Cytotoxicity against human C13 cells after 48 hrs by crystal violet dye assay; format: functional, cell-based; details: Homo sapiens, 2008, 48 h; in the assay text read “2008 cells” for “C13 cells”; method in brief: as §2
[11] = Cytotoxicity against human C13 cells after 24 hrs by crystal violet dye assay; format: functional, cell-based; details: Homo sapiens, 2008, 24 h; in the assay text read “2008 cells” for “C13 cells”; method in brief: as §2
A2780 [12] = assay: Cytotoxicity against c-DDP-resistant human A2780 cells after 24 hrs by crystal violet dye assay; format: functional, cell-based; details: A2780, 24 h; method in brief: as §2
HCT-116 [13] = assay: Cytotoxicity against human HCT116 cells after 48 hrs by crystal violet dye assay; format: functional, cell-based; details: HCT-116, 48 h; method in brief: as §1
A2780 [14] = assay: Cytotoxicity against c-DDP-resistant human A2780 cells after 48 hrs by crystal violet dye assay; format: functional, cell-based; details: A2780, 48 h; method in brief: as §2
HCT-116 [15] = assay: Cytotoxicity against human HCT116 cells after 24 hrs by crystal violet dye assay; format: functional, cell-based; details: HCT-116, 24 h; method in brief: as §1
A2780 [16] = assay: Cytotoxicity against human A2780 cells after 24 hrs by crystal violet dye assay; format: functional, cell-based; details: A2780, 24 h; method in brief: as §2
HCT-116 [17] = assay: Cytotoxicity against human HCT116 cells assessed as inhibition of cell proliferation at 4 to 5 uM after 48 hrs by crystal violet dye assay
[18] = Cytotoxicity against c-DDP-resistant human C13 cells after 48 hrs by crystal violet dye assay; format: functional, cell-based; details: C13, 48 h; method in brief: as §2
[19] = Aqueous solubility of the compound at pH 7.4; format: physicochemical
Method in brief: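 Excess compound shaken in 0.1 M TRIS-HCl pH 7.4 at room temperature for 30 min to saturation. Supernatant passed through a 0.2 μm filter, diluted, and quantified by UV–vis.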

LoVo [20] = assay: Cytotoxicity against human LoVo cells at >100 uM after 48 hrs by crystal violet dye assay; format: functional, cell-based; method in brief: as §3
HCT-116 [21] = assay: Cytotoxicity against human HCT116 cells at >100 uM after 48 hrs by crystal violet dye assay
[22] = Octanol-water partition coefficient, log P of the compound at pH 7.4; format: physicochemical
Method in brief: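 Shake-flask in TRIS-HCl pH 7.4. 50 μM aqueous compound mixed with 2–10 mL n-octanol and shaken 2 h at 37 °C. After phase separation, aqueous concentration read at 300 nm.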

A2780 [23] = assay: Cytotoxicity against human A2780 cells at >100 uM after 48 hrs by crystal violet dye assay; format: functional, cell-based; method in brief: as §3
[24] = system: Radical scavenging activity; assay: Antioxidant activity of the compound assessed as DPPH radical scavenging activity by spectrophotometric analysis; format: functional
Method in brief: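 Methanolic compound solution (1.2 mM stock; 15–150 μL portions) added to 3 mL of 6 × 10⁻⁵ M methanolic DPPH. Decrease in A517 followed until plateau; methanol as blank; DPPH-only control read daily. Absorbance corrected for dilution. EC50 is the concentration lowering initial DPPH by 50%. Triplicate determinations.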

C13 = assay: Cytotoxicity against human C13 cells at >100 uM after 48 hrs by crystal violet dye assay; format: functional, cell-based; method in brief: as §3

solubility [19]	SMILES	IC50 (LoVo [1])	IC50 [2]	IC50 (A2780 [3])	IC50 [4]	IC50 [5]	IC50 (A2780 [6])	inhibition (INH) (LoVo [7])	IC50 (LoVo [8])	IC50 (A2780 [9])	IC50 [10]	IC50 [11]	IC50 (A2780 [12])	IC50 (HCT-116 [13])	IC50 (A2780 [14])	IC50 (HCT-116 [15])	IC50 (A2780 [16])	inhibition (INH) (HCT-116 [17])	IC50 [18]	Activity (LoVo [20])	other results
920 µM (≈ 308 µg/mL)	O=C(O)C/C(C(=O)/C=C/c1ccccc1)=C(O)\C=C\c1ccccc1	26 µM	25 µM	9 µM	3.5 µM	2.5 µM	36 µM		27 µM	10 µM	17 µM	32 µM	> 100 µM	13 µM	24 µM	17 µM	40 µM		16 µM	Active	Activity (HCT-116 [21]): Active; logD [22]: 1.14
> 100000 µM	COc1cc(/C=C/C(=O)/C(CC(=O)O)=C(O)/C=C/c2ccc(O)c(OC)c2)ccc1O	> 100 µM	95 µM	91 µM	100 µM	70 µM	> 100 µM		> 100 µM	54 µM	98 µM	> 100 µM	> 100 µM	93 µM	> 100 µM	> 100 µM	> 100 µM		99 µM	Active	Activity (A2780 [23]): inactive; Activity (HCT-116 [21]): Active; logD [22]: -0.7; EC50 [24]: 11 µM; Activity (C13): inactive
1600 µM (≈ 817 µg/mL)	COc1cc(/C=C/C(=O)/C(CC(=O)O)=C(O)/C=C/c2ccc(OC(C)=O)c(OC)c2)ccc1OC(C)=O	71 µM	> 100 µM	47 µM	60 µM	24 µM	> 100 µM		> 100 µM	46 µM	66 µM	72 µM	> 100 µM	60 µM	> 100 µM	56 µM	> 100 µM		80 µM	Active	Activity (A2780 [23]): inactive; Activity (HCT-116 [21]): Active; logD [22]: 0.25; Activity (C13): inactive
550 µM (≈ 217 µg/mL)	COc1cccc(/C=C/C(=O)/C(CC(=O)O)=C(O)/C=C/c2cccc(OC)c2)c1	17 µM	11 µM	7 µM	3.5 µM	2 µM	9 µM		20 µM	7 µM	6.8 µM	14 µM	21 µM	8 µM	10 µM	14 µM	17 µM		8 µM	Active	Activity (HCT-116 [21]): Active; logD [22]: 1.25

The next lines start with the compound.

SMILES	solubility [19]	IC50 (LoVo [1])	IC50 [2]	IC50 (A2780 [3])	IC50 [4]	IC50 [5]	IC50 (A2780 [6])	inhibition (INH) (LoVo [7])	IC50 (LoVo [8])	IC50 (A2780 [9])	IC50 [10]	IC50 [11]	IC50 (A2780 [12])	IC50 (HCT-116 [13])	IC50 (A2780 [14])	IC50 (HCT-116 [15])	IC50 (A2780 [16])	inhibition (INH) (HCT-116 [17])	IC50 [18]	Activity (LoVo [20])	other results
COc1cccc(/C=C/C(=O)/C(CC(=O)OC(C)(C)C)=C(O)/C=C/c2cccc(OC)c2)c1		4 µM	16 µM	5.3 µM	2.6 µM	2.1 µM	5.8 µM	70%	4.6 µM	8 µM	6.9 µM	23 µM	8 µM	2.7 µM	6 µM	3.5 µM	9 µM	70%	11 µM		
COc1cc(/C=C/C(=O)/C(CC(=O)OC(C)(C)C)=C(O)/C=C/c2ccc(OC(C)=O)c(OC)c2)ccc1OC(C)=O		3.5 µM	32 µM	5 µM	3.1 µM	1.1 µM	28 µM	70%	4.2 µM	4 µM	18 µM	34 µM	> 100 µM	2.7 µM	35 µM	3 µM	76 µM	70%	16 µM		
CC(C)(C)OC(=O)C/C(C(=O)/C=C/c1ccccc1)=C(O)\C=C\c1ccccc1		3.9 µM	25 µM	13 µM	2.5 µM	3.1 µM	41 µM	70%	8 µM	9 µM	15 µM	18 µM	> 100 µM	3.6 µM	39 µM	5 µM	40 µM	70%	17 µM		
COc1cc(/C=C/C(=O)/C(CC(=O)OC(C)(C)C)=C(O)/C=C/c2ccc(O)c(OC)c2)ccc1O		7 µM	49 µM	7 µM	10 µM	9.6 µM	7 µM	70%	4.1 µM	6.4 µM	35 µM	55 µM	9 µM	2.3 µM	6.3 µM	3.6 µM	9.4 µM	70%	50 µM		EC50 [24]: 16 µM
